Drawing on ChEMBL document CHEMBL4513216, “Probing the Open Global Health Chemical Diversity Library for Multistage-Active Starting Points for Next-Generation Antimalarials” (ACS Infect Dis, 2020), this text covers cytotoxicity for 97 compounds.

The data set can be described thus: Toxicity liver stage against HepG2, at 10uM. To be noted: human, HepG2-A16-CD81EGFP cells; read-out: INHIBITION
The arrangement: test concentration 10 uM, cell line HepG2-A16-CD81EGFP. It is filed as cell-based. An outline of the steps:
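Uninfected HepG2-A16-CD81EGFP cells, 3 × 10^3 per well, 1536-well, plated on prespotted compound at 10 μM final, parasite-free screening media added to match infected plates; puromycin 10 μM positive, DMSO 0.5% negative; run in parallel with 48 h PbLuc assay at 37 °C, 5% CO2; viability by CellTiter-Glo luminescence, normalized to controls.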
Consider `CN(CCn1cccn1)S(=O)(=O)c1cccc(F)c1C#N`, for which the cytotoxicity at 10 µM was found to be 3.41%.

As to `CCO[C@@H]1CC[C@H]2[C@H]1OCCN2Cc1ccoc1`, the cytotoxicity at 10 µM was -96.9%.

With `COc1ccc(CNc2c(N3CCN(C)CC3)c(=O)c2=O)cc1`, the cytotoxicity at 10 µM stood at 2.4%.

As for `Cc1nc(C2CCCN2C(=O)CCCOc2ccccc2C)no1` (configuration not stated), the cytotoxicity at 10 µM was -2.21%.

Regarding `CCN1CCc2c(sc3c2C(=O)NC(C=Cc2ccco2)N3)C1` (configuration not stated), the cytotoxicity at 10 µM was -1.07%.

Consider `Cc1nc(C(=O)N2CCC(c3nccn3Cc3ccncc3)CC2)cs1`, for which the cytotoxicity at 10 µM was -2.85%.

For `CC(C)Nc1cccc(CC2CCN(S(C)(=O)=O)CC2)n1`, the cytotoxicity at 10 µM is -22.3%.

For the compound `CC(NC1CCCC1)c1ccccc1-n1cccn1` (configuration not stated), the cytotoxicity at 10 µM amounted to 7.5%.

In the case of `CCN(CC1CCOC1)C(=O)Nc1ccc(OC)nc1` (configuration not stated), the cytotoxicity at 10 µM is -4.2%.

As to `O=C(C[S+]([O-])Cc1c(F)cccc1Cl)N1CCc2sccc2C1` (configuration not stated), the cytotoxicity at 10 µM is -0.784%.

As for `COCCNC(=O)[C@H]1CC[C@@H]2[C@@H](CCN2S(C)(=O)=O)O1`, the cytotoxicity at 10 µM was -8.87%.

As for `O=C(NCCCNCC1CNc2ccnn2C1)c1ccccc1` (configuration not stated), the cytotoxicity at 10 µM was -1.48%.

In the case of `COCCN(Cc1nc2c(cnn2C)c(=O)[nH]1)C(C)c1ccccc1` (configuration not stated), the cytotoxicity at 10 µM is -1.47%.

On to `CC(O)CN1CCN(C(=O)c2ccnc(N(C)C)c2)CC1` (configuration not stated), for which the cytotoxicity at 10 µM came out at 4.37%.

Take `CC(C)[C@H]1CN(Cc2ccccc2C#N)C[C@@H]1NC(=O)C1CCOCC1`: the cytotoxicity at 10 µM was 1.47%.

For `COc1cc(NC(=O)N(C)Cc2ccc(Br)o2)ncn1`, the cytotoxicity at 10 µM is -4.12%.

Turning to `CC(C)c1nc(C2CCCNC2)no1` (configuration not stated), the cytotoxicity at 10 µM is 0.684%.

With `CCCNC(=O)CC1OCCc2ccsc21` (configuration not stated), the cytotoxicity at 10 µM is -1.5%.

With `CCc1ccc(C(C)NC(=O)CN(C)Cc2ccc(C)o2)cc1` (configuration not stated), the cytotoxicity at 10 µM was 18.4%.

Regarding `CC(C)S(=O)(=O)C(C)C(=O)NCc1ccccc1COc1ccccc1` (configuration not stated), the cytotoxicity at 10 µM is 12.1%.

As to `COc1cc2c(cc1CNCc1ccnc(-n3cccn3)c1)OC(C)C2` (configuration not stated), the cytotoxicity at 10 µM was 11.2%.

Turning to `Cn1cnc2c1CCN(Cc1ccc(Cl)c3cccnc13)C2`, the cytotoxicity at 10 µM worked out at 10.6%.

In the case of `CN1CC2(CCN(S(=O)(=O)C3CC3)CC2)c2ccccc21`, the cytotoxicity at 10 µM is -4.35%.

For the compound `CC(=O)c1cc(CC(=O)NCc2cccc(F)c2F)cs1`, the cytotoxicity at 10 µM worked out at 2.95%.

Turning to `CCn1nc(C)c(NC(=O)c2cc(NC(=O)C(C)C)n(C)n2)c1C`, the cytotoxicity at 10 µM was found to be 0.568%.

On to `c1ccc(Cc2n[nH]c(C3CCOC3)n2)cc1` (configuration not stated), for which the cytotoxicity at 10 µM amounted to 1.06%.

In the case of `Cn1cc(C2CCCN2Cc2csc(-c3ccsc3)n2)cn1` (configuration not stated), the cytotoxicity at 10 µM was -8.21%.

Consider `CN(CC(=O)Nc1ccc(Br)cn1)C(=O)C(C)(C)C`, for which the cytotoxicity at 10 µM was -11.9%.

As for `O=C(NCC1CC1)c1nc2c(o1)CN(CC1CC1)C2`, the cytotoxicity at 10 µM was -147%.

On to `CN(c1ccc2ccccc2c1)S(=O)(=O)c1cc(C(=O)O)cs1`, for which the cytotoxicity at 10 µM amounted to 1.2%.

With `CC(CNc1cncc(-n2cccn2)n1)N(C)c1ccccc1` (configuration not stated), the cytotoxicity at 10 µM is -4.48%.

Turning to `O=C(CSC1=NS(=O)(=O)c2cc(F)ccc2N1)c1ccccc1`, the cytotoxicity at 10 µM is -10.7%.

`c1ccc2sc(N3CCC4(CCCN4Cc4ncc[nH]4)CC3)nc2c1`: the cytotoxicity at 10 µM was 9.3%.

Take `CCc1ncc2c(n1)CN(Cc1cccc(OCC(N)=O)c1)CC2`: the cytotoxicity at 10 µM was -7.42%.

On to `COCC1c2c(cnn2CC2CC2)CCN1Cc1cccs1` (configuration not stated), for which the cytotoxicity at 10 µM was -6.61%.

`COc1ccc(Cl)c(-c2noc3ncn(CCC(=O)O)c(=O)c23)c1`: the cytotoxicity at 10 µM turned out to be 7.25%.

As to `COCCN1CCC(NC(=O)C/C=C/c2ccc(C(C)C)cc2)CC1`, the cytotoxicity at 10 µM was -0.616%.

On to `CCOC(=O)CNC(=O)N1CCc2onc(-c3ccc(Cl)cc3)c2C1`, for which the cytotoxicity at 10 µM is -43.4%.

For `CCN1CCN(S(=O)(=O)c2ncn(C)c2Cl)CC1`, the cytotoxicity at 10 µM was determined as 20.9%.

Turning to `COc1c(C2CCCN2CCOc2ccccc2C#N)c(C)nn1C` (configuration not stated), the cytotoxicity at 10 µM is 2.59%.

Take `c1cncc(-c2noc(CN3CCCCC3Cn3cccn3)n2)c1` (configuration not stated): the cytotoxicity at 10 µM is -2.42%.

As to `CC(=O)N1CCN(CC2CCOc3ccccc3C2)CC1` (configuration not stated), the cytotoxicity at 10 µM was 7.68%.

For the compound `O=c1cc(Cn2ccnc2)nc2n1CCCN(Cc1cccs1)C2`, the cytotoxicity at 10 µM came out at 0.312%.

Regarding `COc1ccc(CCNC(=O)C2CCC(Cn3cnnn3)CC2)cc1` (configuration not stated), the cytotoxicity at 10 µM was 10.2%.

As for `C[C@@H]1CN2C[C@H](O)CC2CN1Cc1ccncc1` (some centres not stated), the cytotoxicity at 10 µM is 0.207%.

On to `CC1c2ncc(CNC(=O)C3CC3)n2CCN1Cc1ccncc1` (configuration not stated), for which the cytotoxicity at 10 µM is -5.72%.

In the case of `O=C(CS(=O)(=O)Cc1nnnn1C1CC1)NCC1CC1`, the cytotoxicity at 10 µM was determined as 16.6%.

On to `CCc1cc(NC(=O)C(c2cccc(F)c2)N2CCOCC2)[nH]n1` (configuration not stated), for which the cytotoxicity at 10 µM is -10.3%.

In the case of `Cc1ccc(CN2C[C@@H]3CCCO[C@@H]3[C@H](NC(=O)CC3CC3)C2)s1`, the cytotoxicity at 10 µM turned out to be 19.9%.

For `COCCN1CCC(NCc2c(C)nn(C)c2N(C)C)CC1`, the cytotoxicity at 10 µM was -2.11%.

As for `O=C(NC[C@H]1CCCO1)c1ccc(S(=O)(=O)N2C[C@H]3C[C@@H]2CN3)cc1`, the cytotoxicity at 10 µM stood at 2.5%.

Turning to `CN1CCN(S(=O)(=O)c2ccc(Cl)c(Cl)c2)c2cnccc21`, the cytotoxicity at 10 µM was determined as 5.57%.

Turning to `CCC1c2ccc(C)n2CCN1C(=O)Cn1cnc2sc(C)cc2c1=O` (configuration not stated), the cytotoxicity at 10 µM is 6.09%.

Consider `CC(CNC(=O)c1ccco1)N1CCc2sccc2C1` (configuration not stated), for which the cytotoxicity at 10 µM is 0.107%.

As to `CN(Cc1cc(C(C)(C)C)n[nH]1)Cc1c[nH]nc1-c1ccc(F)cc1`, the cytotoxicity at 10 µM is -4.83%.

As to `COCCC(=O)N1CC[C@H]2O[C@@H](C)C[C@H]2C1`, the cytotoxicity at 10 µM is -72.4%.

On to `Cc1cccc(C2CCCN(C(=O)CN3CCC(C(N)=O)CC3)C2)c1` (configuration not stated), for which the cytotoxicity at 10 µM was -5.17%.

In the case of `Cc1c(F)cc(C(=O)O)cc1S(=O)(=O)Nc1ccc(C#N)cc1`, the cytotoxicity at 10 µM is -6.04%.

Take `Cc1nc(-c2ccccc2)sc1CNC(=O)c1ccc(=O)n(C)c1`: the cytotoxicity at 10 µM was -6.09%.

As to `CCC(CC)Cn1ncc(N2CCOCC2)cc1=O`, the cytotoxicity at 10 µM is -3.46%.

Take `CCc1noc(C(C)N2CCC(N3CCCCC3)CC2)n1` (configuration not stated): the cytotoxicity at 10 µM was -4.8%.

`Cc1ccc(CN2CCN(c3nc4c(s3)c(C)nn4C)C(C)C2=O)cc1` (configuration not stated): the cytotoxicity at 10 µM was 76.5%.

Regarding `Cn1nc(CN2CCCC2)c2c1CN(c1cnccn1)CC2`, the cytotoxicity at 10 µM was -95.3%.

Regarding `CC[S+](CC)[c-]1c(=O)[nH]c(=O)n(Cc2ccc(F)cc2)c1=O`, the cytotoxicity at 10 µM worked out at 4.12%.

On to `CC(C)(O)CN1CCN(C(=O)c2cccn2Cc2cccnc2)CC1`, for which the cytotoxicity at 10 µM was -0.787%.

`Cc1nn(C)c2ncnc(N3CCCC(OCc4cccnc4)C3)c12` (configuration not stated): the cytotoxicity at 10 µM turned out to be 12.8%.

As for `Cc1noc(C(C)C)c1C(=O)NCCCN1CCNCC1`, the cytotoxicity at 10 µM is -24.7%.

In the case of `CCc1c(C)nn2c(O)cc(C3CCN(C(=O)C4CC4)C3)nc12` (configuration not stated), the cytotoxicity at 10 µM came out at 1.97%.

Consider `O=C(c1ccco1)N1CCc2onc(CN3CCCC3)c2C1`, for which the cytotoxicity at 10 µM was 4.38%.

As for `O=C(NCC1(O)COCCN(Cc2cccc(O)c2)C1)c1ccccn1` (configuration not stated), the cytotoxicity at 10 µM is -4.29%.

In the case of `CCN1CC(C(=O)N2CCN(CCn3cccc3)CC2)CC1=O` (configuration not stated), the cytotoxicity at 10 µM was -3.64%.

As for `COCc1nn(C(C)C)c2c1CCN(Cc1ccc(C)s1)C2`, the cytotoxicity at 10 µM was -5.82%.

`CC(=O)N1N=C(c2cccs2)OC1C(=O)Nc1ccc(C(C)C)cc1` (configuration not stated): the cytotoxicity at 10 µM is -12.7%.

On to `CCn1cc2c(n1)CN(Cc1cnn(C)c1)CC2COCC1CC1` (configuration not stated), for which the cytotoxicity at 10 µM is -80.4%.

On to `Cc1ccc(C#N)c(N2CCCC(c3nccn3Cc3cscn3)C2)n1` (configuration not stated), for which the cytotoxicity at 10 µM was -1.9%.

On to `O=c1[nH][nH]cc1-c1ccnc(NCCN2CCCC2)n1`, for which the cytotoxicity at 10 µM is 2.89%.

Turning to `COc1ccccc1Cc1cc(O)nc(NC(C)CN(C)C)n1` (configuration not stated), the cytotoxicity at 10 µM is 2.32%.

With `Cc1cccc(C(C(=O)NC(C)(C)CN2CCOCC2)N(C)C)c1` (configuration not stated), the cytotoxicity at 10 µM is -2.21%.

With `Cc1cnn(CC2CN(Cc3nc4ccccc4o3)CCO2)c1` (configuration not stated), the cytotoxicity at 10 µM was -3.49%.

For `CCOC(=O)c1nc(COc2ccc(CC(N)=O)cc2)no1`, the cytotoxicity at 10 µM is -6.24%.

Take `O=C1CC2(CCN(Cc3cccnc3)C2)CN1c1ccc2c(c1)OCO2` (configuration not stated): the cytotoxicity at 10 µM was -70.2%.

As for `CC(=O)Nc1ccc(OCc2noc(C(=O)N3CCCCCC3)n2)cc1`, the cytotoxicity at 10 µM was -23%.

Turning to `N#Cc1cccc(N2CCC(c3nccn3Cc3cscn3)CC2)n1`, the cytotoxicity at 10 µM came to 1.46%.

On to `COCCN(c1ccncc1)S(=O)(=O)c1cc(C)c(F)cc1F`, for which the cytotoxicity at 10 µM is -6.54%.

As for `Cc1ccc2nccc(C(=O)N3CCOC(CCN(C)C)C3)c2c1` (configuration not stated), the cytotoxicity at 10 µM is 10.8%.

For the compound `c1cnc(N2CCC(c3csc(Nc4cnccn4)n3)CC2)nc1`, the cytotoxicity at 10 µM is 34%.

On to `CC(C)Nc1ncnc2c1CCN(C(=O)NCc1cccnc1)CC2`, for which the cytotoxicity at 10 µM was -150%.

Turning to `CC(=O)N1CCCC1c1cc(N2CCN(CC3CC3)CC2)cc(C)n1` (configuration not stated), the cytotoxicity at 10 µM is -2.14%.

Regarding `CCc1[nH]c2c(CNc3cc(C)nc(NC)n3)cc(C)cc2c1C`, the cytotoxicity at 10 µM was -41%.

As for `N#Cc1ccccc1N1CCCN(C(=O)CCc2ccsc2)CC1`, the cytotoxicity at 10 µM is -8.25%.

On to `CC(C)n1c(C(=O)N2CCCC2)nc2c1CCN(C)C2`, for which the cytotoxicity at 10 µM was 15.3%.

Take `Cc1ccc(CN2CCOC3(CCN(C(=O)N4CCCC4)CC3)C2)cc1`: the cytotoxicity at 10 µM is 5.7%.

With `N#Cc1ccc(N2CCCN(c3nccs3)CC2)nc1`, the cytotoxicity at 10 µM is 32.5%.

`Cn1ccnc1C(=O)N1CCOC(Cc2ccc(Cl)cc2)C1` (configuration not stated): the cytotoxicity at 10 µM stood at 9.23%.

For the compound `O=C(O)CC1COCCN1Cc1ccccc1-c1ccccc1` (configuration not stated), the cytotoxicity at 10 µM was found to be 12.9%.

As for `COc1ccc(-c2nnsc2C(=O)N2CCSCC2)cc1`, the cytotoxicity at 10 µM is -1.17%.

As for `CC(CN1CCOCC1)NC(=O)NCc1ccc(Cl)s1` (configuration not stated), the cytotoxicity at 10 µM was 1.23%.
